# Bioassay records (PubChem)
# In the library only some 2% were active in any assay of this set; here they are far more common.
# XBP1 UPR activ: adaptive UPR (XBP1) activation; CHO-XBP1 luciferase reporter, IRE1-XBP1 UPR activation, luminescence; percent of tunicamycin response, DMSO as zero; activation, % at 20 µM; 0.33% of 330,000 active; AID 463104;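 active = versus positive control, 20 µM dose yields 30% or more activation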
#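 Assay system: CHO-XBP1 luciferase reporter cells; Schedule: 6 h treatment, 37 °C; Detection: glow luminescence from Steady-Glo reagent; Benchmarks: high control tunicamycin 10 µg/mL final, low control DMSO vehicle only.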
# MC4R barr agon: human MC4R agonism via beta-arrestin; P32245; U2OS MC4R beta-arrestin complementation, luminescence; percent of melanotan II response, DMSO zero; activation, % at 8.9 µM; 0.98% of 360,000 active; AID 540308;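 active = activation above a per-plate cutoff, the mean activation of sample wells on that plate plus 3 SD, cut at about 8% in these data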
# Target sequence (P32245 whole entry, looked up): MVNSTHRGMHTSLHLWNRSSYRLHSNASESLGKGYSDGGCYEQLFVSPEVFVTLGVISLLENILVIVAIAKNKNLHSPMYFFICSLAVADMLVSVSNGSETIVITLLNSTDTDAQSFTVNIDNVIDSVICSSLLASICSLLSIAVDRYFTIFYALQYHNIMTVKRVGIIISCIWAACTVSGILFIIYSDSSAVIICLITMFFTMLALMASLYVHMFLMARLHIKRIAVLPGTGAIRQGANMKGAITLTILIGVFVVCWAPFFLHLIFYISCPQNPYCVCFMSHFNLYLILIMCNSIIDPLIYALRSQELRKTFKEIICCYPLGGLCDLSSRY
# Bfl-1 A1 inh: inhibitors of the anti-apoptotic protein A1, read as caspase activation. 0.066% of 330,000 active. MEF A1-2A-BIM cells, Caspase-Glo 3/7 luminescence, 3 h; percent of clofoctol response, vehicle zero. AID 2462. caspase activation, % (test concentration not listed);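 active = over half of replicate activation scores above 10%, or exactly half above 10 with the replicate mean above 10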
# UPR CHOP act: activators of apoptotic arm of unfolded protein response (CHOP). CHO-CHOP luciferase reporter, UPR activation, luminescence; percent of tunicamycin response over DMSO baseline. activation, % at 10 µM. 0.34% of 330,000 active;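 active = at 10 µM dose, activation of 40% or more, normalized to positive control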
#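 Test system: CHO-CHOP cells, stable luciferase reporter of PERK-eIF2a-CHOP signalling | Quantity: 500 CHO-CHOP cells per well | Buffer or medium: F12 plus 10% serum | Compound dosing: 10 µM single point, 0.5% DMSO | Schedule: 6 h compound treatment, 37 °C | Signal: Luciferase luminescence | Control set: Tunicamycin high control, DMSO low control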
# MC4R antag cAMP: antagonists of human melanocortin 4 receptor (MC4R) | MC4R-expressing cells, MTII-stimulated cAMP, LANCE TR-FRET | inhibition, % at 6.5 µM | 0.48% of 360,000 active | AID 540295;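 active = inhibition above its plate's cutoff, the mean of tested wells on that plate plus 3 SD, cut at about 29% in these data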
#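 System: U2OS cells stably expressing human melanocortin 4 receptor (MC4R). Reagent: Melanotan II challenge after compound preincubation. Doses: 6.5 µM. Times: 30-min compound, 1-h challenge, 1-h detection, room temperature. Measured by: TR-FRET with Eu-cAMP and labeled anti-cAMP, 671 nm. Replicates: singlicate.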
# CHOP UPR conf: confirmation of apoptotic unfolded protein response (CHOP) activators; shares compounds with UPR CHOP act; CHO-CHOP cells, CHOP-luciferase reporter luminescence; percent of tunicamycin response, DMSO as zero; activation, % at 10 µM; 64% of 1,000 active; in the data active = activation above about 33%
# A number is an active result; . = inactive; / = no result shown.
SMILES,XBP1 UPR activ,MC4R barr agon,Bfl-1 A1 inh,UPR CHOP act,MC4R antag cAMP,CHOP UPR conf
COc1cc(/C=C(/C#N)c2nc3ccccc3[nH]2)ccc1OCC(=O)Nc1ccccc1C(C)C,.,.,10.0,76,.,64
Clc1ccccc1Nc1nc(NCC2CC2)nc2ccsc12,/,.,/,/,.,/
COc1ccc(C2Nc3ccccc3NC3=C2C(=O)CC(C)(C)C3)cc1O (centres undefined),.,.,.,/,.,.
CS(=O)(=O)c1ccc(Sc2nc3ccccc3s2)c([N+](=O)[O-])c1,.,.,.,.,.,/
C/C(=N\NC(=O)COc1ccccc1)c1cccs1,.,.,.,.,.,/
CCOC(=O)C1CCN(C(=O)COC(=O)c2cccc(NS(=O)(=O)c3ccccc3)c2)CC1,/,.,/,/,.,/
CC1(Cc2ccc(F)c(Cl)c2)C(=O)Nc2c(Cl)cccc21 (centres undefined),/,.,/,/,.,/
Cc1ccc(Oc2c(C(N)=O)cc([N+](=O)[O-])cc2[N+](=O)[O-])cc1,.,.,.,64,.,.
[O-][n+]1c(/C=C/c2ccccc2)ccc2ccccc21,.,.,.,127,.,.
O=C(NCc1ccc2c(c1)OCO2)c1cc(-c2ccccc2Cl)on1,.,.,.,.,.,/
COc1ccc(N(C)S(=O)(=O)c2cccc(C(=O)OCC(=O)Nc3cc(C)ccc3OC)c2)cc1,/,.,/,/,.,/
Cc1nn(Cc2ccc([N+](=O)[O-])cc2)c(=O)n1N(C)c1ncc(C(F)(F)F)cc1Cl,.,.,.,.,.,/
O=C(Nc1ccc(Cl)cc1)/C(=C/c1cccc(O)c1)c1nc2ccccc2s1,.,.,.,114,.,62
COc1ccc(Cl)cc1C=CC=Nc1ccccc1O,/,.,/,/,.,/
CCOc1ccc(S(=O)(=O)NCC(=O)OCc2nnc(-c3ccccc3)o2)cc1,.,.,.,.,.,/
CC1(C(=O)Nc2ccc(Cl)c(Cl)c2)CCN1C(=O)Cc1cccc2ccccc12 (centres undefined),/,.,/,/,.,/
COc1ccccc1OCCn1cc(/C=C(\C#N)C(=O)NCc2ccco2)c2ccccc21,.,.,.,.,.,/
COc1ccccc1C#Cc1cnc2c(c1)C(=O)N([C@H](C)CO)C[C@@H](C)[C@@H](CN(C)C(=O)c1ccc3c(c1)OCO3)O2,/,.,/,/,.,/
O=[N+]([O-])c1cc(O)c2ncccc2c1,.,/,.,109,/,88
CC(C)c1ccc(NC(=O)/C(C#N)=C/c2ccncc2)cc1,.,.,.,59,.,97
CC(=O)Nc1cc(-c2ccncc2)cn2c(-c3ccccc3)cnc12,/,.,/,/,.,/
CCc1ccc(CNC(=O)C2CCN(S(=O)(=O)N3CCCCC3)CC2)cc1,/,.,/,/,.,/
Cc1ccc2oc(Nc3nc(-c4ccccc4)cc(=O)[nH]3)nc2c1,.,/,/,364,/,423
CC1=NN(c2cccc(C(=O)O)c2)C(=O)/C1=C\C=C/c1ccccc1,.,.,/,95,.,130
Cc1cccc(Nc2nc(-c3ccccn3)cs2)n1,.,.,.,83,.,35
SMILES,XBP1 UPR activ,MC4R barr agon,Bfl-1 A1 inh,UPR CHOP act,MC4R antag cAMP,CHOP UPR conf
COc1ccc(C(=O)CCN2CCCC(C)C2)cc1 (centres undefined),.,.,.,.,.,/
Cc1ccc(SC2=C(Sc3ccc(C)cc3)C(=O)c3ccccc3C2=O)cc1,.,.,.,215,.,.
CCOC(=O)COc1ccc(/C=C/[N+](=O)[O-])c(OCC(=O)OCC)c1,.,.,.,358,.,.
COc1ccc(-c2oc(NC(=O)CCl)c(C#N)c2-c2ccc(OC)cc2)cc1,.,.,.,489,.,218
N#C/C(=C/c1ccc(O)c(O)c1)C(=O)NCc1ccc(Cl)cc1,.,.,.,103,.,.
COc1cc(NS(=O)(=O)c2ccc(-n3cccn3)cc2)cc(OC)c1,/,.,/,/,.,/
Cc1cc(C)c(C#N)c(SCC(=O)Nc2ccccc2C)n1,.,.,.,.,.,/
CN(C(=O)CSc1cc(C(=O)c2nccn2C)c2ccccc2n1)c1ccccc1,.,.,.,95,.,94
O=S(=O)(Nc1cccc2ncccc12)c1cccs1,.,.,.,49,.,.
COc1ccccc1NC(=O)Nc1nc(C(N)Cc2ccccc2)cs1 (centres undefined),/,.,/,/,.,/
CN(C)Cc1c(O)ccc2c1O/C(=C\C=C\c1ccccc1)C2=O,.,.,.,97,.,.
O=C(N/N=C/c1cn[nH]c1-c1ccc(Cl)cc1)c1ccc([N+](=O)[O-])cc1,.,.,.,.,.,/
CCN1CCN(Cc2c(O)ccc3c2O/C(=C\C=C\c2ccccc2)C3=O)CC1,.,.,.,154,.,.
CC(=O)c1ccc(S(=O)(=O)N2CCN(c3ccnc4cc(Cl)ccc34)CC2)cc1,/,.,/,/,.,/
CC1CCN(c2ccccc2NC(=S)NC(=O)c2cccs2)CC1,.,.,.,.,.,/
Cc1ccc([C@H]2C[C@@H](n3cc(COC(=O)c4ccccc4)nn3)[C@H](O)CN2C(=O)C2CCCCC2)cc1,/,.,/,/,.,/
CC(C)OC(=O)N(C)C[C@@H]1OCc2ccccc2-c2c(n(C)c3ccccc23)C(=O)N([C@@H](C)CO)C[C@H]1C,/,.,/,/,.,/
O=C(Nc1nc(-c2ccccn2)cs1)c1ccc(Cl)s1,.,.,.,90,.,126
CC1=CC(=O)C=C(C)C1=NOC(=O)c1cccc([N+](=O)[O-])c1,.,.,.,46,.,.
CCCC(=O)N1CCC1(C)C(=O)Nc1cccc(F)c1 (centres undefined),/,.,/,/,.,/
CC(C)(C)C(=O)N1CCN(c2ccc(NC(=O)c3ccc([N+](=O)[O-])o3)cc2)CC1,.,.,.,59,.,87
O=C(Oc1oc(-c2ccco2)nc1C=Nc1ccc(Cl)cc1)c1ccco1,.,.,.,77,.,76
Cc1cccnc1Nc1nc(-c2ccccn2)cs1,.,.,.,451,.,471
Cc1ccc(S(=O)(=O)N(C)C)cc1NC(=O)CSc1nc2ccccc2c(=O)n1CC1CCCO1 (centres undefined),.,.,.,.,.,/
CC(=O)Nc1cccc(/C(C)=N/NC(=O)c2cccc(S(=O)(=O)N3CCCC3)c2)c1,/,.,/,/,.,/
Cc1ccc(Sc2nc3ccc(C)cn3c(=O)c2/C=N/O)cc1,.,.,.,52,.,.
CCCCN(C)C(=O)CCCc1c[nH]c2ccccc12,.,.,.,.,.,/
CCOc1cc(/C=C2\N=C(C)OC2=O)cc(Cl)c1OCC(=O)OC,.,.,.,.,.,/
CC(O)(c1cccnc1)c1nc(-c2cccc(C(F)(F)F)c2)cs1 (centres undefined),/,.,/,/,.,/
O=C(CSc1ccccn1)Nc1nonc1[N+](=O)[O-],.,.,/,85,.,42
